# Assay outcomes deposited in PubChem by several laboratories.
# SENP8 block-1: human SENP8 protease inhibitors, primary screen, biochemical, fluorescence, Nedd8 protein substrate, uHTS; Sentrin-specific protease 8 (Homo sapiens), Q96LD8; recombinant SENP8; inhibition, % at 20 µM; hit rate 0.64% among 360,000; in the data active = inhibition mostly above about 40%, no sharp cut-off; inactive = mostly below about 27%
# UCH37 DUB inh: inhibitors of human UCH37 deubiquitinase, primary screen, biochemical, Ub-AMC cleavage, fluorescence; Ubiquitin carboxyl-terminal hydrolase isozyme L5 (Homo sapiens), Q9Y5K5; purified proteasome/UCH37; inhibition, % (no concentration beside the values); hit rate 0.33% among 330,000; AID 588478, 2011;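 active = mean inhibition over replicate wells above about 20%, limit read from the data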;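 note: 0% = compound-free wells with enzyme and 100% = wells lacking proteasome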
#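 Material: human UCH37 enzyme supplied as purified proteasome complex. Measure: % inhibition of Ub-AMC cleavage fluorescence. Medium: pH 7.4 Tris-HCl (50 mM) with ovalbumin, ATP-MgCl2, DTT. Times: 30 min preincubation with enzyme, 25 min cleavage at room temperature. Detection: AMC fluorescence intensity at 355/460 nm.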
# SENP1 FRET inh: human SENP1 catalytic domain inhibitors, primary screen, biochemical, FRET, uHTS | inhibition, % at 10 µM | hit rate 0.21% among 360,000 | Sentrin-specific protease 1 (Homo sapiens), Q9P0U3 | recombinant SENP1 catalytic domain, CyPet-SUMO1-YPet FRET cleavage;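 active = inhibition at least 30% at 10 µM, raw YFP signal under a set limit, fluorescence ratio 0.5 to 1.5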;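 note: 0% = enzyme with DMSO and 100% = no enzyme wells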
#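 Compound: 10 µM single point, 0.5% DMSO; Test system: hSENP1 catalytic domain, recombinant; Timing: 50 min reaction at room temperature; Technique: FRET, CFP and YFP emission; Control set: no-enzyme wells low, DMSO-plus-enzyme wells high control.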
# SENP6 block: SENP6 protease inhibitors, primary screen, biochemical, luminescence, uHTS. Sentrin-specific protease 6 (Homo sapiens), Q9GZR1. Recombinant SENP6 catalytic domain, aminoluciferin luminescence. inhibition, % at 10 µM. hit rate 1.8% among 330,000. AID 2599, 2010;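 active = inhibition above about 50% at the single tested dose, limit read from the data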;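 note: plate controls were DMSO wells with enzyme for no effect and DMSO wells lacking enzyme for full effect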
# Target sequence (Q9GZR1 628-1112 limits assumed): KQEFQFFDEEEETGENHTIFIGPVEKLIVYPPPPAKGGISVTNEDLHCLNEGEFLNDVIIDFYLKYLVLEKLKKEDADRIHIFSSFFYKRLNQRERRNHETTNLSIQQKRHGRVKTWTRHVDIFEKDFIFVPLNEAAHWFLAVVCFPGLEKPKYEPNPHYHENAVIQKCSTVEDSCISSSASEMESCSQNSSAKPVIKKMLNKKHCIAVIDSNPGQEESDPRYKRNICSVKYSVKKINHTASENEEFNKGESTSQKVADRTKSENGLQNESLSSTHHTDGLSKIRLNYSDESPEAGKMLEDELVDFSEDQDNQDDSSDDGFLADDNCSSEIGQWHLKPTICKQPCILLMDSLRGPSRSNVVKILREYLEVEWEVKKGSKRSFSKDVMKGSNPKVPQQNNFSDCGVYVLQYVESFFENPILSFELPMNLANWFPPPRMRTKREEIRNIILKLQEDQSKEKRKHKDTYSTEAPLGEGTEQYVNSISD
# SENP8 block-2: SENP8 protease inhibitors, primary screen, biochemical, luminescence. hit rate 1.2% among 330,000. purified SENP8, Z-RLRGG-aminoluciferin cleavage. inhibition, % at 10 µM; in the data active = inhibition above about 50%
# SENP7 block: SENP7 protease inhibitors, primary screen, biochemical, luminescence, uHTS; Sentrin-specific protease 7 (Homo sapiens), Q9BQF6; recombinant SENP7, Z-RLRGG-aminoluciferin luminescence, 40 min; inhibition, % at 5 µM; hit rate 1.5% among 330,000; AID 434973, 2010;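 active = inhibition above about 50% at the single test dose, limit read from the data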;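 note: plate controls were DMSO with enzyme for no effect and no enzyme buffer wells for full effect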
# SENP8 conf: SENP8 protease inhibitors, retest, confirmation, biochemical, luminescence, single concentration; AID 488912, 2010; Recombinant SENP8, Z-RLRGG-aminoluciferin luminescence, 60 min; hit rate 40% among 6,200; inhibition, % at 12.5 µM; shares compounds with SENP7 block;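 active = mean inhibition across replicates above about 50%, limit read from the data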
# SENP6 conf: SENP6 protease inhibitors, confirmation, biochemical, luminescence, single concentration | shares compounds with SENP7 block | recombinant SENP6, Z-RLRGG-aminoluciferin luminescence | inhibition, % at 12.5 µM | hit rate 58% among 6,200 | AID 488915, 2010
# SENP7 conf: SENP7 protease inhibitors, retest, confirmation, biochemical, luminescence, single concentration | recombinant SENP7, Z-RLRGG-aminoluciferin luminescence, 40 min | hit rate 69% among 6,200 | AID 488917, 2010 | shares compounds with SENP7 block | inhibition, % at 12.5 µM
# Casp3 select: caspase-3 protease inhibitors, confirmation, selectivity assay for SENP inhibitor project, biochemical, single concentration; shares compounds with SENP7 block; inhibition, % at 12.5 µM; hit rate 60% among 6,200; purified caspase-3, Z-DEVD-aminoluciferin luminescence, 60 min;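 active = mean inhibition above about 50%, limit read from the data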;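 note: plate controls were enzyme with DMSO for no effect and wells without caspase-3 for full effect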
# Target sequence (P42574 28-227 limits assumed): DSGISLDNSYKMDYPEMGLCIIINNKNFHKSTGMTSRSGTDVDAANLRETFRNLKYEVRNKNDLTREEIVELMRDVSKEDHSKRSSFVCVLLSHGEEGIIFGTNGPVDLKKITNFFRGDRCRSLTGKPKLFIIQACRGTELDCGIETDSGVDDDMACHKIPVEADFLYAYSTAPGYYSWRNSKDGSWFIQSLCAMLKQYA
# Luc interf: interferes with luciferase luminescence in SENP counter-screen; shares compounds with SENP7 block; Pre-incubated SENP8/Z-RLRGG-aminoluciferin, luciferase luminescence interference; inhibition, % at 12.5 µM; hit rate 39% among 6,200; AID 488919;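 active = mean inhibition above about 50% when retested at one dose, limit read from the data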;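 note: plate controls were DMSO wells with completed reaction for no effect and substrate without enzyme for full effect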
# Active calls of the source: *; i = inactive; x = not tested or not shown. Rows were chosen to be rich in hits. Some 2.6% of all compounds tested hit in one or more screens of this group.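 Rule for the calls, unless noted: active = mean inhibition above about 50% in the one-dose retest (limit read from the data); inactive = the rest.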
SMILES,SENP8 block-1,UCH37 DUB inh,SENP1 FRET inh,SENP6 block,SENP8 block-2,SENP7 block,SENP8 conf,SENP6 conf,SENP7 conf,Casp3 select,Luc interf
CC(C)C(=O)Nc1cccc(-c2nc3ccccc3o2)c1,-15,0,1,-2,4,-1,x,x,x,x,x
CCNN=C(Cc1nc2ccccc2[nH]1)c1ccccc1,x,-8,x,x,x,x,x,x,x,x,x
C=C(C)COc1ccc(-c2ncncc2-c2ccccc2OC)c(O)c1,12,5,-5,2,85*,-6,-2,6,2,0,1
CN1CCN(C(=O)CCCN2C(=O)/C(=C/c3cccc(Br)c3)SC2=S)CC1,20,8,2,52*,5,-4,47,37,44,22,36
CC1(C)SC(=S)N(N=Cc2ccccc2)C1N(O)C(=O)Nc1ccc([N+](=O)[O-])cc1 (centres undefined),x,8,x,x,x,x,x,x,x,x,x
COc1cc(C(C#N)N2N=C(c3ccccc3)CC2c2ccccc2)ccc1O (centres undefined),22,-1,-28,66*,21,78*,-4,-2,4,10,9
O=C(Oc1ccc(C=NNC(=O)c2ccccn2)cc1)c1ccc(Br)cc1,x,-23,x,x,x,x,x,x,x,x,x
CCC(=O)NN=C(C)CC(=O)Nc1ccccc1-c1ccccc1,x,4,x,x,x,x,x,x,x,x,x
COc1ccc(-n2nnnc2SCC(=O)Nc2nnc(C)s2)cc1OC,4,-1,2,0,-4,95*,-24,-16,-7,-8,-5
O=c1c(Cl)c(N2CCCCC2)cnn1-c1nc2ccccc2[nH]1,-11,5,0,97*,89*,97*,96*,96*,102*,98*,6
C(=N\N=C\c1ccccc1)/c1ccccc1,5,x,3,83*,65*,69*,-2,67*,94*,62*,10
c1ccc(-c2noc(-c3ccc4c(c3)OCO4)n2)nc1,-26,0,-1,98*,98*,-1,-26,97*,103*,98*,5
O=c1c(C=NO)coc2ccc3ccccc3c12,x,0,x,x,x,x,x,x,x,x,x
COC(=O)N/N=C/c1ccc(OC(=O)/C=C/c2ccco2)cc1,19,x,3,-14,-14,2,x,x,x,x,x
COc1ccc(Oc2c(OC)cc([N+](=O)[O-])c3ncccc23)cc1,15,1,1,x,x,x,x,x,x,x,x
c1ccc(-c2noc(-c3ccncc3)n2)nc1,6,1,-2,81*,79*,4,81*,82*,96*,96*,83*
CCCCOC(=O)Nc1ccc(S(=O)(=O)Nc2nc(C)cc(C)n2)cc1,21,7,0,8,-7,-4,x,x,x,x,x
COc1ccc(-c2cn3cc(C(=O)NN)ccc3n2)cc1,-432,i,0,-21,-10,-2,x,x,x,x,x
Cc1ccc(O)c(NC(=O)c2noc3c2CCc2ccccc2-3)c1,2,0,5,7,16,66*,-31,-17,-5,0,-8
O=C(O)CC(CC(=O)Nc1ccc(-n2ccc(C(F)(F)F)n2)cc1)c1ccccc1 (centres undefined),5,2,-1,1,5,3,x,x,x,x,x
Cc1nn(-c2ccccc2)c(N2CCCCC2)c1C=NO,x,1,x,x,x,x,x,x,x,x,x
CC(=C/c1ccccc1)/C=N/NC(=O)c1cccs1,-22,x,3,83*,75*,79*,42,80*,96*,70*,34
CC(=NNC(=O)CNC(=O)c1ccc(F)cc1)c1ccco1,x,1,x,x,x,x,x,x,x,x,x
O=C(CCCCCNC(=O)N1CCn2c1nc1ccccc12)N[C@H](Cc1ccccc1)C(=O)O,26,1,2,-3,13,0,x,x,x,x,x
Cc1ccc(-c2csc3nc[nH]c(=O)c23)cc1,1,-1,-1,-3,-4,-6,x,x,x,x,x
SMILES,SENP8 block-1,UCH37 DUB inh,SENP1 FRET inh,SENP6 block,SENP8 block-2,SENP7 block,SENP8 conf,SENP6 conf,SENP7 conf,Casp3 select,Luc interf
Cc1nn(C)cc1C=NNC(=O)Cn1cncn1,x,5,x,x,x,x,x,x,x,x,x
Nc1ccc2nc(-c3ccccc3)[nH]c2c1,-318,i,-23,70*,34,46,61*,65*,89*,90*,76*
COc1ccc(C=NNc2ncnc(Cl)c2N)cc1OC,x,14,x,x,x,x,x,x,x,x,x
Cc1cc(NC(=O)c2cccc(F)c2)ncc1NC(=O)c1ccco1,19,5,0,94*,82*,93*,87*,87*,99*,95*,88*
Cc1cccc(NC(=O)CC2Nc3cccc4cccc(c34)NC2=O)c1 (centres undefined),-40,-11,-44,83*,76*,67*,12,9,-1,1,1
Cc1ccc(O)c(-c2cc3ccccc3[nH]2)c1,-274,-65,-15,71*,49,53*,62*,62*,83*,16,71*
COc1ccc(O)c(-c2cc(-c3ccc(F)cc3)n[nH]2)c1,-10,3,-3,56*,40,43,62*,59*,78*,20,68*
O=C(Nc1ccc(N2CCCC2)cc1)c1cccc(F)c1,20,2,-3,94*,89*,93*,87*,86*,96*,80*,75*
CCOC(=O)CNC(=O)c1ccc(C)cc1,8,-1,-1,-13,-7,9,x,x,x,x,x
O=C(O)c1ccc(N/N=C2/CCCc3ccccc32)cc1,-19,x,2,71*,48,17,71*,68*,84*,73*,58*
COc1cccc2oc3ccc(C#CC4(N)CCCCC4)cc3c(=O)c12,i,-23,-4,54*,31,13,55*,52*,81*,70*,13
